Test results from ChEMBL document CHEMBL4190234, “Design, synthesis and anticancer activity of new monastrol analogues bearing 1,3,4-oxadiazole moiety” (Eur J Med Chem, 2017).

Tests used:
Type in all cases: functional
SF-295 = test: Growth inhibition of human SF295 cells at 10 uM incubated for 48 hrs by sulforhodamine B assay relative to control; settings: SF-295, 48 h, read-out: GI
Summary of the method: (§1)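 NCI single-dose screen: cells grown in RPMI 1640 with 5% FBS and 2 mM L-glutamine, plated at 5,000–40,000 cells/well and preincubated 24 h at 37 °C, 5% CO2. Compounds taken from DMSO stock and tested at final 10 µM for 48 h. Cells fixed with TCA, stained with 0.4% SRB, absorbance read at 515 nm. Percentage growth calculated against untreated controls; controls held DMSO at the same dilution.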

K562 = test: Growth inhibition of human K562 cells at 10 uM incubated for 48 hrs by sulforhodamine B assay relative to control; settings: K562, 48 h, read-out: GI
Summary of the method: (§2)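 Single-dose screen at 10 μM final: cells in RPMI 1640, 5% FBS, 2 mM L-glutamine, plated 5,000–40,000/well, preincubated 24 h at 37°C, 5% CO2; drug 48 h; adherent cells fixed with 10% TCA, suspension cells with 16% TCA; SRB stain, absorbance 515 nm; percentage growth versus untreated control, with time-zero plates.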

MOLT-4 = test: Growth inhibition of human MOLT4 cells at 10 uM incubated for 48 hrs by sulforhodamine B assay relative to control; settings: MOLT-4, 48 h, read-out: GI; summary of the method: as §2
SK-MEL-2 = test: Growth inhibition of human SK-MEL-2 cells at 10 uM incubated for 48 hrs by sulforhodamine B assay relative to control; settings: SK-MEL-2, 48 h, read-out: GI; summary of the method: as §1
UO-31 = test: Growth inhibition of human UO31 cells at 10 uM incubated for 48 hrs by sulforhodamine B assay relative to control; settings: UO-31, 48 h, read-out: GI; summary of the method: as §1
SF-268 = test: Growth inhibition of human SF268 cells at 10 uM incubated for 48 hrs by sulforhodamine B assay relative to control; settings: SF-268, 48 h, read-out: GI; summary of the method: as §1
OVCAR-5 = test: Growth inhibition of human OVCAR5 cells at 10 uM incubated for 48 hrs by sulforhodamine B assay relative to control; settings: OVCAR-5, 48 h, read-out: GI; summary of the method: as §2
OVCAR-4 = test: Growth inhibition of human OVCAR4 cells at 10 uM incubated for 48 hrs by sulforhodamine B assay relative to control; settings: OVCAR-4, 48 h, read-out: GI; summary of the method: as §2
ACHN = test: Growth inhibition of human ACHN cells at 10 uM incubated for 48 hrs by sulforhodamine B assay relative to control; settings: read-out: GI; summary of the method: as §2
A498 = test: Growth inhibition of human A498 cells at 10 uM incubated for 48 hrs by sulforhodamine B assay relative to control; settings: A498, 48 h, read-out: GI; summary of the method: as §2
NCI-H226 = test: Growth inhibition of human NCI-H226 cells at 10 uM incubated for 48 hrs by sulforhodamine B assay relative to control; settings: NCI-H226, 48 h, read-out: GI; summary of the method: as §2
Malme-3M = test: Growth inhibition of human MALME-3M cells at 10 uM incubated for 48 hrs by sulforhodamine B assay relative to control; settings: read-out: GI; summary of the method: as §2
SNB-75 = test: Growth inhibition of human SNB75 cells at 10 uM incubated for 48 hrs by sulforhodamine B assay relative to control; settings: SNB-75, 48 h, read-out: GI; summary of the method: as §1
SF-539 = test: Growth inhibition of human SF539 cells at 10 uM incubated for 48 hrs by sulforhodamine B assay relative to control; settings: SF-539, 48 h, read-out: GI; summary of the method: as §1
SR = test: Growth inhibition of human SR cells at 10 uM incubated for 48 hrs by sulforhodamine B assay relative to control; settings: read-out: GI; summary of the method: as §1
SN12C = test: Growth inhibition of human SN12C cells at 10 uM incubated for 48 hrs by sulforhodamine B assay relative to control; settings: read-out: GI; summary of the method: as §1
NCI-H460 = test: Growth inhibition of human NCI-H460 cells at 10 uM incubated for 48 hrs by sulforhodamine B assay relative to control; settings: NCI-H460, 48 h, read-out: GI; summary of the method: as §2
HOP-92 = test: Growth inhibition of human HOP92 cells at 10 uM incubated for 48 hrs by sulforhodamine B assay relative to control; settings: HOP-92, 48 h, read-out: GI; summary of the method: as §2
SW-620 = test: Growth inhibition of human SW620 cells at 10 uM incubated for 48 hrs by sulforhodamine B assay relative to control; settings: SW-620, 48 h, read-out: GI; summary of the method: as §1
NCI-H322M = test: Growth inhibition of human NCI-H322M cells at 10 uM incubated for 48 hrs by sulforhodamine B assay relative to control; settings: read-out: GI; summary of the method: as §2
IGROV-1 = test: Growth inhibition of human IGROV1 cells at 10 uM incubated for 48 hrs by sulforhodamine B assay relative to control; settings: IGROV-1, 48 h, read-out: GI; summary of the method: as §2
PC-3 = test: Growth inhibition of human PC3 cells at 10 uM incubated for 48 hrs by sulforhodamine B assay relative to control; settings: PC-3, 48 h, read-out: GI; summary of the method: as §2
M14 = test: Growth inhibition of human M14 cells at 10 uM incubated for 48 hrs by sulforhodamine B assay relative to control; settings: M14, 48 h, read-out: GI; summary of the method: as §2
EKVX = test: Growth inhibition of human EKVX cells at 10 uM incubated for 48 hrs by sulforhodamine B assay relative to control; settings: read-out: GI; summary of the method: as §2
HCT-116 = test: Growth inhibition of human HCT116 cells at 10 uM incubated for 48 hrs by sulforhodamine B assay relative to control; settings: HCT-116, 48 h, read-out: GI; summary of the method: as §2
MDA-MB-468 = test: Growth inhibition of human MDA-MB-468 cells at 10 uM incubated for 48 hrs by sulforhodamine B assay relative to control; settings: MDA-MB-468, 48 h, read-out: GI; summary of the method: as §2
CAKI-1 = test: Growth inhibition of human Caki1 cells at 10 uM incubated for 48 hrs by sulforhodamine B assay relative to control; settings: CAKI-1, 48 h, read-out: GI; summary of the method: as §2
NCI/ADR-RES = test: Growth inhibition of human NCI/ADR-RES cells at 10 uM incubated for 48 hrs by sulforhodamine B assay relative to control; settings: read-out: GI; summary of the method: as §2
MDA-MB-231 = test: Growth inhibition of human MDA-MB-231 cells at 10 uM incubated for 48 hrs by sulforhodamine B assay relative to control; settings: MDA-MB-231, 48 h, read-out: GI; summary of the method: as §2
RPMI-8226 = test: Growth inhibition of human RPMI8226 cells at 10 uM incubated for 48 hrs by sulforhodamine B assay relative to control; settings: RPMI-8226, 48 h, read-out: GI; summary of the method: as §2
UACC-257 = test: Growth inhibition of human UACC257 cells at 10 uM incubated for 48 hrs by sulforhodamine B assay relative to control; settings: UACC-257, 48 h, read-out: GI; summary of the method: as §1

CCOC(=O)C1=C(C)NC(SCc2nnc(-c3ccc(OC)cc3)o2)=NC1c1ccc(F)cc1 (stereo not drawn)
inhibition of growth at 10 µM (SF-295): < 10% | inhibition of growth at 10 µM (K562): < 10% | inhibition of growth at 10 µM (MOLT-4): < 10% | inhibition of growth at 10 µM (SK-MEL-2): < 10% | inhibition of growth at 10 µM (UO-31): 21.7% | inhibition of growth at 10 µM (SF-268): < 10% | inhibition of growth at 10 µM (OVCAR-5): < 10% | inhibition of growth at 10 µM (OVCAR-4): < 10% | inhibition of growth at 10 µM (ACHN): < 10% | inhibition of growth at 10 µM (A498): < 10% | inhibition of growth at 10 µM (NCI-H226): 10.4% | inhibition of growth at 10 µM (Malme-3M): < 10% | inhibition of growth at 10 µM (SNB-75): 17.5% | inhibition of growth at 10 µM (SF-539): < 10% | inhibition of growth at 10 µM (SR): 15.9% | inhibition of growth at 10 µM (SN12C): < 10% | inhibition of growth at 10 µM (NCI-H460): < 10% | inhibition of growth at 10 µM (HOP-92): 21.4% | inhibition of growth at 10 µM (SW-620): < 10% | inhibition of growth at 10 µM (NCI-H322M): < 10% | inhibition of growth at 10 µM (IGROV-1): < 10% | inhibition of growth at 10 µM (PC-3): 12.5% | inhibition of growth at 10 µM (M14): < 10% | inhibition of growth at 10 µM (EKVX): < 10% | inhibition of growth at 10 µM (HCT-116): < 10% | inhibition of growth at 10 µM (MDA-MB-468): < 10% | inhibition of growth at 10 µM (CAKI-1): 24.9% | inhibition of growth at 10 µM (NCI/ADR-RES): < 10% | inhibition of growth at 10 µM (MDA-MB-231): < 10% | inhibition of growth at 10 µM (RPMI-8226): < 10% | inhibition of growth at 10 µM (UACC-257): 11.8%

CCOC(=O)C1=C(C)NC(SCc2nnc(-c3ccc(Cl)cc3)o2)=NC1c1ccc(Cl)cc1 (stereo not drawn)
inhibition of growth at 10 µM (SF-295): 25.9% | inhibition of growth at 10 µM (K562): 44.2% | inhibition of growth at 10 µM (MOLT-4): 93% | inhibition of growth at 10 µM (SK-MEL-2): < 10% | inhibition of growth at 10 µM (UO-31): 51.3% | inhibition of growth at 10 µM (SF-268): 14% | inhibition of growth at 10 µM (OVCAR-5): 10.4% | inhibition of growth at 10 µM (OVCAR-4): 30% | inhibition of growth at 10 µM (ACHN): 35.9% | inhibition of growth at 10 µM (A498): 19.3% | inhibition of growth at 10 µM (NCI-H226): 30.1% | inhibition of growth at 10 µM (Malme-3M): 18.3% | inhibition of growth at 10 µM (SNB-75): 26.3% | inhibition of growth at 10 µM (SF-539): 12.3% | inhibition of growth at 10 µM (SR): 57.1% | inhibition of growth at 10 µM (SN12C): < 10% | inhibition of growth at 10 µM (NCI-H460): 21.1% | inhibition of growth at 10 µM (HOP-92): 35.9% | inhibition of growth at 10 µM (SW-620): 14.1% | inhibition of growth at 10 µM (NCI-H322M): 17.7% | inhibition of growth at 10 µM (IGROV-1): 37.7% | inhibition of growth at 10 µM (PC-3): 51.2% | inhibition of growth at 10 µM (M14): 30.7% | inhibition of growth at 10 µM (EKVX): 19.9% | inhibition of growth at 10 µM (HCT-116): 53.8% | inhibition of growth at 10 µM (MDA-MB-468): 51% | inhibition of growth at 10 µM (CAKI-1): 38.4% | inhibition of growth at 10 µM (NCI/ADR-RES): 30.1% | inhibition of growth at 10 µM (MDA-MB-231): 37.3% | inhibition of growth at 10 µM (RPMI-8226): 64.2% | inhibition of growth at 10 µM (UACC-257): 13.1%

CC(=O)C1=C(C)NC(SCc2nnc(-c3ccc(Cl)cc3)o2)=NC1c1ccc(F)cc1 (stereo not drawn)
inhibition of growth at 10 µM (SF-295): < 10% | inhibition of growth at 10 µM (K562): < 10% | inhibition of growth at 10 µM (MOLT-4): < 10% | inhibition of growth at 10 µM (SK-MEL-2): < 10% | inhibition of growth at 10 µM (UO-31): 26.1% | inhibition of growth at 10 µM (SF-268): < 10% | inhibition of growth at 10 µM (OVCAR-5): < 10% | inhibition of growth at 10 µM (OVCAR-4): < 10% | inhibition of growth at 10 µM (ACHN): < 10% | inhibition of growth at 10 µM (A498): < 10% | inhibition of growth at 10 µM (NCI-H226): 11.6% | inhibition of growth at 10 µM (Malme-3M): < 10% | inhibition of growth at 10 µM (SNB-75): 16.8% | inhibition of growth at 10 µM (SF-539): < 10% | inhibition of growth at 10 µM (SR): 19.1% | inhibition of growth at 10 µM (SN12C): < 10% | inhibition of growth at 10 µM (NCI-H460): < 10% | inhibition of growth at 10 µM (HOP-92): < 10% | inhibition of growth at 10 µM (SW-620): < 10% | inhibition of growth at 10 µM (NCI-H322M): < 10% | inhibition of growth at 10 µM (IGROV-1): 15.4% | inhibition of growth at 10 µM (PC-3): 18.5% | inhibition of growth at 10 µM (M14): < 10% | inhibition of growth at 10 µM (EKVX): < 10% | inhibition of growth at 10 µM (HCT-116): 13.1% | inhibition of growth at 10 µM (MDA-MB-468): 11.3% | inhibition of growth at 10 µM (CAKI-1): 16.9% | inhibition of growth at 10 µM (NCI/ADR-RES): < 10% | inhibition of growth at 10 µM (MDA-MB-231): 17% | inhibition of growth at 10 µM (RPMI-8226): 13.8% | inhibition of growth at 10 µM (UACC-257): < 10%
